ATG4B inhibitor: blocks human ATG4B protease cleavage of LC3 substrate. 0.51% of 340,000 active. ATG4B cleavage of LC3-PLA2, NBD-HPC fluorescence, 1 h. inhibition, % at 8.33 µM. Q9Y4P1. AID 504462; in the data active means inhibition above about 40%
PRMT1 inh: inhibitors of human PRMT1; Q99873; recombinant PRMT1, activity-based probe fluorescence polarization; inhibition, % at 2.79 µM; 1.3% of 370,000 active;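 active means inhibition above about 21% made by adding two undisclosed values, limit read from the data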
SIAE inh: blocks human sialic acid acetylesterase; Q9HAT2; SIAE FP-Rh probe binding, fluorescence polarization; inhibition, % at 9.66 µM; 0.69% of 370,000 active;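 active means inhibition above a cutoff: mean of compounds within the control limits plus 3 SD of those, cut at about 17% in these data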;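 further: 0% = plate median of compound wells and 100% = probe without SIAE protein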
mABHD4 FP: ABHD4 (mouse) inhibition, primary FP screen; Q8VD66; purified mABHD4, FP-Rh probe fluorescence polarization; inhibition, % at 8.92 µM; 0.54% of 370,000 active; AID 720543;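 active means inhibition exceeding the mean over every tested compound plus 3 SD, cut at about 30% in these data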;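 further: 0% = plate median of compound wells and 100% = S159A mutant with DMSO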
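Assay system: mABHD4 protein; medium: HEPES pH 7.0, NaCl, Pluronic buffer; dosing: 8.92 µM, single dose; schedule: 45 min + 60 min at 25 °C; signal: FP readout, ex 525 nm / em 598 nm; read-out: normalized percent inhibition of probe labeling; repeats: single replicate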
TCR CD3 inh: inhibitors of human TCR-CD3 interaction | 0.37% of 360,000 active | inhibition, % at 9.4 µM | TAMRA-labeled TCR probe fluorescence, biochemical; in the data active means inhibition above about 19%;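 further: recombinant mutant TCR 2C K166C tagged with TAMRA read by polarization; 0% = receptor in buffer alone and 100% = receptor with positive control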
HTRA1 inh: HTRA1 (human) protease inhibition; recombinant HTRA1, FP-rhodamine activity-based probe, fluorescence polarization; inhibition, % at 5.96 µM; Q92743; AID 504803; 0.5% of 340,000 active; in the data active means inhibition above about 36%;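 further: 0% = enzyme with DMSO and 100% = wells lacking enzyme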
Target sequence (Q92743 whole entry, looked up): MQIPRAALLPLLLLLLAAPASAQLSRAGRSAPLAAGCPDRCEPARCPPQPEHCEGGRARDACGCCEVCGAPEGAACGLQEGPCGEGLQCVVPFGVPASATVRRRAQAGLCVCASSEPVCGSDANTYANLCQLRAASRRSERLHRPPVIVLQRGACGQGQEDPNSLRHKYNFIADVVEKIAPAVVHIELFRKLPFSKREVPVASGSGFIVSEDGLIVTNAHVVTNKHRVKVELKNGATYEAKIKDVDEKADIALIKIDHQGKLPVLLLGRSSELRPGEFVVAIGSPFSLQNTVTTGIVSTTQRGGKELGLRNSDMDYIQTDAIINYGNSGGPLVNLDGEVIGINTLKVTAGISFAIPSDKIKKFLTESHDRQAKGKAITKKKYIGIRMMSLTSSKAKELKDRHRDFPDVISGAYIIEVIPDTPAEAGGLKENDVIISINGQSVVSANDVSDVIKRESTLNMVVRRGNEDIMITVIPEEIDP
SIAE confirm: human SIAE inhibition, confirmation. AID 1117263. SIAE FP-Rh activity-based probe, fluorescence polarization. inhibition, % at 9.66 µM. 13% of 2,300 active. shares compounds with SIAE inh;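 active means mean inhibition of the replicates above the hit cutoff set in the primary screen, cut at about 17% in these data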;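 further: 0% = SIAE with DMSO and probe and 100% = probe without SIAE; inhibitors lower polarization as more probe stays unbound to SIAE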
* marks the source's active call; other numbers are inactive results; / = no result given. The list is not random: actives were taken first. Their share in the collection is about 2.9%.

SMILES	ATG4B inhibitor	PRMT1 inh	SIAE inh	mABHD4 FP	TCR CD3 inh	HTRA1 inh	SIAE confirm
O=C(O)c1ccccc1NN=Cc1ccccc1	12	0	18*	6	-8	3	2
COC(=O)C1=C(C(C)=O)C(c2ccc(C(=O)OC)cc2)n2nnnc2N1 (configuration not stated)	-4	0	23*	13	-3	-5	-3
CC(C)CN(C(=O)C1CCCCC1)C1CCS(=O)(=O)C1 (configuration not stated)	-3	1	18*	11	-3	4	3
Cc1ccc(-c2nnc(SCC(=O)NN=Cc3c[nH]c4ccccc34)n2-c2ccccc2)cc1	/	0	3	-3	/	/	/
CCOc1cc(/C=N/Nc2ccc(C(=O)O)cc2)ccc1OC(=O)c1ccccc1C	27	-3	26*	0	1	1	31*
O=C(Cn1cnc2c(cnn2-c2ccccc2)c1=O)c1ccc(Cl)cc1	-11	-2	39*	10	-5	2	0
COCCCNC(=O)c1cc2cc(Br)ccc2oc1=O	-5	2	4	3	0	-3	/
CCCCc1c(O)nc(SCC(=O)N2CCOCC2)n(-c2ccccc2C)c1=O	-3	3	9	-1	2	-8	/
COC(=O)C1CN(Cc2cn(Cc3ccc(OC)cc3)nn2)CCS(=O)(=O)N1Cc1ccc(C)cc1 (configuration not stated)	/	2	5	3	/	/	/
C[C@H]1C2CC(OC(=O)Nc3ccc(C(F)(F)F)cc3)C(C2)[C@H]2CCCCN21 (some centres not stated)	/	-11	1	4	/	/	/
Cc1ccc(NC(=S)NNC(=S)Nc2ccc(C)cc2C)cc1	1	5	18*	11	-3	-7	5
CCOc1ncccc1C(=O)N1CCN(S(=O)(=O)c2ccc3c(c2)OCCO3)CC1	2	-2	22*	-2	8	1	-3
Nc1c(-c2ccccc2Cl)cnn1-c1cccc([N+](=O)[O-])c1	25	-2	75*	-2	0	2	-1
CC(C)(C)c1ccc(/C=C/C(=O)c2ccc(NC3=NCCCS3)cc2)cc1	17	0	21*	4	1	-56	12
COc1ccc(C(=O)NN=C2CCCC2)cc1	2	2	20*	0	0	3	-5
CC[C@]12c3[nH]c4cc(-c5ccco5)ccc4c3CCN1C(=O)[C@@H](CC(=O)NCC13CC4CC(CC(C4)C1)C3)C[C@@H]2C(=O)N1CCN(C(=O)c2ccco2)CC1	-1	7	18*	22	-7	-9	0
CC(=O)Nc1ccc(N/C=C/C(=O)c2ccc(Cl)cc2)cc1	-1	-5	19*	3	6	11	3
CCc1c(C)c2ccc(OCC(N)=O)cc2oc1=O	8	-3	24*	-2	-1	4	2
O=C(CCN1C(=O)/C(=C\c2ccccc2F)SC1=S)N1CCOCC1	/	-4	4	-2	2	-7	/
CCOC(=O)c1sc(=S)n(-c2ccc(OC)cc2)c1C	1	4	-10	4	-7	/	/
COc1cc(NC(=O)CN2c3cccc4cccc(c34)S2(=O)=O)cc(OC)c1OC	-4	-4	29*	10	5	-3	-5
CN(c1ccccc1)S(=O)(=O)c1cccc(C(=O)NCCc2ccc(O)c(O)c2)c1	-15	14	17*	28	-3	25	2
COc1ccc(S(=O)(=O)N2CCCC2)cc1C(=O)O	-3	0	18*	0	2	8	0
COc1ccc(-n2c(COc3ccccc3)nnc2SCC(=O)Nc2ccc3c(c2)OCCO3)cc1	/	0	-1	-7	/	/	/
CCCCNc1c(-c2cccc(-c3ccc(OC)cc3)c2)nc2cc(C)ccn12	23	6	22*	29	0	13	15
SMILES	ATG4B inhibitor	PRMT1 inh	SIAE inh	mABHD4 FP	TCR CD3 inh	HTRA1 inh	SIAE confirm
CSCCCNC(=O)CN1C(=O)C2CCCCN2C(=O)c2ccccc21 (configuration not stated)	/	-5	11	6	/	/	/
O=C(NC1CCCC1)c1ccc(COc2ccccc2)o1	/	5	-2	-7	/	/	/
COc1cccc(NC(=S)NN=C2CCC(C(C)(C)C)CC2)c1 (configuration not stated)	2	2	19*	3	0	-11	2
Oc1ccc(CCc2ccccc2)c2cccnc12	/	-7	7	-2	/	/	/
Cc1[nH]c2ccccc2c1/C=N/Nc1nc2ccccc2[nH]1	-19	-6	32*	24	-1	/	37*
CCn1cc(C(=O)N2CCN(Cc3ccc(C)cc3)CC2)c(=O)c2ccc(C)nc21	/	-3	0	4	/	/	/
COc1ccc(NC(=O)Nc2cccs2)cn1	-3	7	18*	10	0	-1	5
COc1cc(NC2=Nc3cccc4cccc2c34)cc(OC)c1OC	-11	-2	24*	0	2	0	9
c1coc(-c2cnc3ccccc3n2)c1	/	14	6	21	-1	6	/
O=C(c1ccccc1F)N1CCN(c2ccccc2)CC1	-5	0	17*	-7	2	-2	0
O=C(CSc1nnc(-c2ccc(Cl)cc2)n1-c1ccccc1)NN=Cc1c[nH]c2ccccc12	/	-7	11	-6	/	/	/
Nc1ccn([C@@H]2O[C@H](C(=O)N[C@H](Cc3ccccc3)C(=O)N3CCC(F)(F)CC3)[C@@H](O)[C@H]2O)c(=O)n1	/	-2	45*	5	3	/	53*
COc1ccccc1NC(=O)Nc1nc(CC(=O)Nc2ccc(N(C)C)cc2)cs1	-11	-1	27*	24	-1	21	0
N#Cc1c(N)n[nH]c1-c1cc2c([nH]1)CCCC2	-7	0	6	11	5	6	/
C=CCN(Cc1ccc2c(c1)OCO2)C(C#Cc1ccccc1)c1ccccc1C(F)(F)F (configuration not stated)	/	-3	6	-4	/	/	/
COc1ccccc1C1CC(c2ccco2)=NN1c1ccccc1 (configuration not stated)	4	1	17*	3	2	10	-2
Cc1cc(C)n2c(Nc3ccc4c(c3)OCCO4)c(-c3cc4ccccc4o3)nc2n1	/	3	11	18	-9	/	/
CCOC(=O)N1CCN(S(=O)(=O)c2ccc(C)c(C(=O)NC3CCCCC3)c2)CC1	3	-2	19*	4	4	10	-6
Cc1ccc(-c2cc(-c3nnc4sc(Cc5cccs5)nn34)[nH]n2)cc1	/	5	-3	-14	/	/	/

Screens from PubChem.
